Source: ChEMBL document CHEMBL4422614 (Eur J Med Chem, 2019)
Active and inactive are the calls of the source. No cut-off for these calls is given here.

Experiments:
[1] = Drug metabolism in Sprague-Dawley rat liver microsomes assessed as metabolic rate up to 180 mins in presence of NADPH by UV-based LC-MS/MS analysis; format: ADME, Microsome; conditions: 3 h
SH-SY5Y [2] = experiment: Antioxidant activity in human SH-SY5Y cells assessed as inhibition of t-BuOOH-induced intracellular oxidative stress by measuring ROS level preincubated for 24 hrs followed by t-BuOOH addition and measured after 30 mins by DCFH-DA dye-based fluorescence assay; format: functional, cell-based
Mus musculus [3] = experiment: (§1) Neuroprotection in amyloid beta (25 to 35 residues) induced C57BL/6J mouse model of Alzheimer's disease assessed as reduction in ratio of apoptotic neuron in CA3 hippocampus region at 30 mg/kg/day, ig administered for 26 consecutive days by hematoxylin and eosin staining-based light microscopic analysis (reference value: 80.2 +/- 8.6%); format: ADME, organism-based; set-up: scale not given: the % may be the effect or the level left; conditions: in vivo, po
In short: (§2)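 Hippocampal CA1, CA3 and DG neurons were stained with H&E after the Aβ25-35 ICV model and 26-day intragastric dosing. Denatured cell index = denatured cells/total cells, n = 5. Values are mean ± SD, two-way ANOVA versus model.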

[4] = Toxicity in amyloid beta (25 to 35 residues) induced C57BL/6J mouse model of Alzheimer's disease assessed as emesis at 30 mg/kg/day, ig administered for 26 consecutive days; format: organism-based; conditions: in vivo, po
In short: (§3)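 Mice were randomized into 7 groups. All except sham got an ICV injection of Aβ25-35 (3 nmol); sham got the same volume of saline ICV. Dosing was intragastric daily for 26 days, with 0.5% CMC-Na as vehicle for sham and model. Body weight, diarrhea and emesis-like behavior were monitored.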

SH-SY5Y [5] = experiment: Cytotoxicity against human SH-SY5Y cells assessed as effect on cell viability at 10 uM after 24 hrs by MTT assay; format: cell-based
In short: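 SH-SY5Y viability was measured by MTT after exposure to compounds at 10 µM. Results are percent of vehicle control from three independent experiments.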

[6] = Hepatotoxicity in C57BL/6 mouse assessed as tissue damage up to 2000 mg/kg, ig after 14 days by microscopic analysis; format: toxicity, organism-based; conditions: in vivo, po, 336 h
In short: (§4)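 Mice given a single intragastric dose of test compound at various dosages, then observed for 14 days for death and abnormal behaviour. On day 14, animals were sacrificed and heart, liver, lungs and kidneys examined.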

[7] = Acute Toxicity in C57BL/6 mouse lung assessed as abnormal changes up to 2000 mg/kg, ig after 14 days by microscopic analysis; format: organism-based; conditions: in vivo, po, 336 h; in short: as §4
Mus musculus [8] = experiment: as §1, with “DG” for “CA3”, “55.8” for “80.2”, “7.2%)” for “8.6%)”; format: ADME, organism-based; set-up: scale not given: the % may be the effect or the level left; conditions: in vivo, po; in short: as §2
in vitro [9] = conditions: PAMPA
[10] = Metal chelating activity of the compound assessed as formation of zinc-compound complex at 50 uM after 30 mins by UV-vis spectrophotometric analysis
In short: (§5)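 UV-vis absorption spectra of compound (50 µM) were recorded in HEPES buffer alone and with 50 µM CuSO4, ZnCl2, FeSO4 or FeCl3, and spectral changes were assessed.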

[11] = Cardiotoxicity in C57BL/6 mouse assessed as abnormal changes up to 2000 mg/kg, ig after 14 days by microscopic analysis; format: toxicity, organism-based; conditions: in vivo, po, 336 h; in short: as §4
[12] = Metal chelating activity assessed as inhibition of Cu(II)/ascorbate-induced ROS production by measuring […] level at 10 uM by fluorescence assay
In short: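 A Cu-ascorbate redox system in PBS (pH 7.4) at 37 °C, with Cu(II) 5 µM, ascorbate 150 µM and coumarin-3-carboxylic acid 50 µM as the hydroxyl radical trap. Compound was pre-incubated 10 min before ascorbate was added. Fluorescence of 7-hydroxy-CCA (ex 395, em 450 nm) was read every 30 s for 15 min.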

[13] = Metal chelating activity of the compound assessed as formation of cupric-compound complex at 50 uM after 30 mins by UV-vis spectrophotometric analysis; in short: as §5
in vitro [14] = conditions: Sprague-Dawley, rat, liver microsomes
[15] = Cardiotoxicity in C57BL/6 mouse assessed as tissue damage up to 2000 mg/kg, ig after 14 days by microscopic analysis; format: toxicity, organism-based; conditions: in vivo, po, 336 h; in short: as §4
[16] = Acute Toxicity in C57BL/6 mouse assessed as mouse mortality up to 2000 mg/kg, ig measured over 14 days; format: organism-based; conditions: in vivo, po, 336 h; in short: as §4
[17] = Metal chelating activity of the compound assessed as formation of ferrous-compound complex at 50 uM after 30 mins by UV-vis spectrophotometric analysis; in short: as §5
[18] = Metal chelating activity of the compound assessed as formation of ferric-compound complex at 50 uM after 30 mins by UV-vis spectrophotometric analysis; in short: as §5
Mus musculus [19] = experiment: Cognition enhancement activity in amyloid beta (25 to 35 residues) induced C57BL/6J mouse model of Alzheimer's disease assessed as decrease in escape latancy at 30 mg/kg/day, ig administered for 26 consecutive days by Morris water maze test; format: functional, organism-based; in short: as §3
Mus musculus [20] = experiment: Cognition enhancement activity in amyloid beta (25 to 35 residues) induced C57BL/6J mouse model of Alzheimer's disease assessed as swimming time in effective region at 30 mg/kg/day, ig administered for 26 consecutive days by Morris water maze test (4.3 +/- 1.3 sec); format: functional; in short: as §3
Mus musculus [21] = experiment: Cognition enhancement activity in amyloid beta (25 to 35 residues) induced C57BL/6J mouse model of Alzheimer's disease assessed as increase in number of virtual platform crossing at 30 mg/kg/day, ig administered for 26 consecutive days by Morris water maze test; format: functional, organism-based; in short: as §3
[22] = Acute Toxicity in C57BL/6 mouse up to 2000 mg/kg, ig measured every 14 days; format: organism-based; conditions: in vivo, po, 336 h; in short: as §4
[23] = Nephrotoxicity in C57BL/6 mouse assessed as tissue damage up to 2000 mg/kg, ig after 14 days by microscopic analysis; format: toxicity, organism-based; conditions: in vivo, po, 336 h; in short: as §4
Mus musculus [24] = experiment: (§6) Neuroprotection in C57BL/6J mouse model of amyloid beta (25 to 35 residues) induced Alzheimer's disease assessed as reduction in ratio of apoptotic neuron in CA1 hippocampus region at 30 mg/kg/day, ig administered for 26 consecutive days by hematoxylin and eosin staining-based light microscopic analysis (reference value: 40.6 +/- 12.5%); format: ADME, organism-based; set-up: scale not given: the % may be the effect or the level left; conditions: in vivo, po; in short: as §2
Mus musculus [25] = experiment: Cognition enhancement activity in amyloid beta (25 to 35 residues) induced C57BL/6J mouse model of Alzheimer's disease assessed as swimming speed at 30 mg/kg/day, ig administered for 26 consecutive days by Morris water maze test (reference value: 15.6 +/- 2.4 cm/sec); format: functional; in short: as §3
[26] = Antioxidant activity assessed as trolox equivalent of AAPH-induced radical scavenging activity at 10 to 20 uM preincubated for 10 mins followed by AAPH addition measured every minute for 120 mins by ORAC fluorescein assay; format: functional
In short: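 ORAC values are expressed as trolox equivalents, mean ± SD of three independent experiments.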

[27] = Acute Toxicity in C57BL/6 mouse lung assessed as tissue damage up to 2000 mg/kg, ig after 14 days by microscopic analysis; format: organism-based; conditions: in vivo, po, 336 h; in short: as §4
Mus musculus [28] = experiment: Cognition enhancement activity in amyloid beta (25 to 35 residues) induced C57BL/6J mouse model of Alzheimer's disease assessed as swimming path length in virtual platform at 30 mg/kg/day, ig administered for 26 consecutive days by Morris water maze test (10.2 +/- 3.2 cm); format: functional; in short: as §3
[29] = Nephrotoxicity in C57BL/6 mouse assessed as abnormal changes up to 2000 mg/kg, ig after 14 days by microscopic analysis; format: toxicity, organism-based; conditions: in vivo, po, 336 h; in short: as §4
[30] = target: 3',5'-cyclic-AMP phosphodiesterase 4D (Homo sapiens, UniProt Q08499); experiment: Inhibition of human PDE4D2 (86 to 413 residues) catalytic domain using [3H]-cAMP as substrate after 15 mins by liquid scintillation counting method
3',5'-cyclic-AMP phosphodiesterase 4D, sequence (Q08499 whole entry, the tested form may be a part): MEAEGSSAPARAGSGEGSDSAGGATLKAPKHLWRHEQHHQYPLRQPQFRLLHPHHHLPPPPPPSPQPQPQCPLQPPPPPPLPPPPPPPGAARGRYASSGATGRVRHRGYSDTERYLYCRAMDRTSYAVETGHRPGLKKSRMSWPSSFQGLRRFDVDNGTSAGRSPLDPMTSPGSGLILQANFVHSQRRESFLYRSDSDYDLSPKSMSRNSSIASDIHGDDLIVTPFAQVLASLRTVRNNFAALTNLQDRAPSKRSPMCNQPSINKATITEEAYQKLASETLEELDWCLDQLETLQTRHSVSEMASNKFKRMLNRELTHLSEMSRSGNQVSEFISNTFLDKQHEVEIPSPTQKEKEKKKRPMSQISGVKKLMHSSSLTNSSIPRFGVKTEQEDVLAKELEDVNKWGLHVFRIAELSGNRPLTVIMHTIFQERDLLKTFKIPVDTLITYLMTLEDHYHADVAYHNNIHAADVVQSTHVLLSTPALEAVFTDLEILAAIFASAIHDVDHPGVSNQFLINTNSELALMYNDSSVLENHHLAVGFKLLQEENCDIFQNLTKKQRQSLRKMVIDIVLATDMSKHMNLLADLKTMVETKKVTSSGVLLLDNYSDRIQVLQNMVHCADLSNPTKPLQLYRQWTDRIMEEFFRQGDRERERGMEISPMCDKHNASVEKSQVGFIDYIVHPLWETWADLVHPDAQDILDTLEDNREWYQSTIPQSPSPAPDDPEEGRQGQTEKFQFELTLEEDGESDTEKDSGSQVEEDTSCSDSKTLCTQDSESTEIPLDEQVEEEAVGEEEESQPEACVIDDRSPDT

[31] = Hepatotoxicity in C57BL/6 mouse assessed as abnormal changes up to 2000 mg/kg, ig after 14 days by microscopic analysis; format: toxicity, organism-based; conditions: in vivo, po, 336 h; in short: as §4
[32] = Metal chelating activity assessed as inhibition of Cu(II)-induced amyloid beta (1 to 42 residues) aggregation at 25 uM after 24 hrs by TEM assay
In short: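 Samples were prepared as for the ThT assay. 10 µL aliquots were applied to carbon-coated copper grids for 2 min, then stained with 3% phosphotungstic acid for 2 min and imaged by transmission electron microscopy.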

[33] = Acute Toxicity in C57BL/6 mouse assessed as abnormal behavior up to 2000 mg/kg, ig measured over 14 days; format: organism-based; conditions: in vivo, po, 336 h; in short: as §4
[34] = Toxicity in amyloid beta (25 to 35 residues) induced C57BL/6J mouse model of Alzheimer's disease assessed as diarrhea at 30 mg/kg/day, ig administered for 26 consecutive days; format: organism-based; conditions: in vivo, po; in short: as §3
[35] = Toxicity in amyloid beta (25 to 35 residues) induced C57BL/6J mouse model of Alzheimer's disease assessed as loss of body weight at 30 mg/kg/day, ig administered for 26 consecutive days; format: organism-based; conditions: in vivo, po; in short: as §3
Mus musculus [36] = experiment: as §1, with “DG” for “CA3”, “4” for “30”, “55.8” for “80.2”, “7.2%)” for “8.6%)”; format: ADME, organism-based; set-up: scale not given: the % may be the effect or the level left; conditions: in vivo, po; in short: as §2
Mus musculus [37] = experiment: Cognition enhancement activity in amyloid beta (25 to 35 residues) induced C57BL/6J mouse model of Alzheimer's disease assessed as decrease in escape latancy at 4 mg/kg/day, ig administered for 26 consecutive days by Morris water maze test; format: functional, organism-based; in short: as §3
Mus musculus [38] = experiment: as §6, with “in” for “in C57BL/6J mouse model of”, “induced C57BL/6J mouse model of” for “induced”, “4” for “30”; format: ADME, organism-based; set-up: scale not given: the % may be the effect or the level left; conditions: in vivo, po; in short: as §2
Mus musculus [39] = experiment: Cognition enhancement activity in amyloid beta (25 to 35 residues) induced C57BL/6J mouse model of Alzheimer's disease assessed as swimming time in effective region at 4 mg/kg/day, ig administered for 26 consecutive days by Morris water maze test (4.3 +/- 1.3 sec); format: functional; in short: as §3
Mus musculus [40] = experiment: Cognition enhancement activity in amyloid beta (25 to 35 residues) induced C57BL/6J mouse model of Alzheimer's disease assessed as swimming path length in virtual platform at 4 mg/kg/day, ig administered for 26 consecutive days by Morris water maze test (10.2 +/- 3.2 cm); format: functional; in short: as §3
Mus musculus [41] = experiment: as §1, with “4” for “30”; format: ADME, organism-based; set-up: scale not given: the % may be the effect or the level left; conditions: in vivo, po; in short: as §2

Cl.O=C(Nc1ccc(O)c2ncccc12)c1ccc(OC(F)F)c(OCC2CC2)c1
K [1]: 0.00767 min⁻¹
Activity (SH-SY5Y [2]): Dose-dependent effect
Activity (Mus musculus [3]): 7.9%
Activity [4]: Non-Toxic
Activity (SH-SY5Y [5]): Non-Toxic
Activity [6]: Non-Toxic
Activity [7]: Non-Toxic
Activity (Mus musculus [8]): 18.7%
Papp at 10 h, 100 ug/ml (in vitro [9]): 12.9 ×10⁻⁶ cm/s
Activity [10]: Active
Activity [11]: Non-Toxic
Activity [12]: Active
Activity [13]: Active
half-life (in vitro [14]): 1.5 h
Activity [15]: Non-Toxic
Activity [16]: Non-Toxic
Activity [17]: Active
Activity [18]: Active
Activity (Mus musculus [19]): Active
Time (Mus musculus [20]): 6.8 s
Activity (Mus musculus [21]): Active
Activity [22]: Non-Toxic
Activity [23]: Non-Toxic
Activity (Mus musculus [24]): 12.5%
Activity (Mus musculus [25]): 15 cm/s
Activity [26]: 0.6 equiv
Activity [27]: Non-Toxic
Activity (Mus musculus [28]): 19 cm
Activity [29]: Non-Toxic
IC50 [30]: 399 nM
Activity [31]: Non-Toxic
Activity [32]: Active
Activity [33]: Non-Toxic
Activity [34]: Non-Toxic
Activity [35]: Non-Toxic

COc1ccc(C2CNC(=O)C2)cc1OC1CCCC1 (centres undefined) [ROLIPRAM]
Activity (Mus musculus [36]): 25.7%
Activity (Mus musculus [37]): Active
Papp at 10 h, 100 ug/ml (in vitro [9]): 18.9 ×10⁻⁶ cm/s
Activity (Mus musculus [38]): 33.5%
Activity (Mus musculus [25]): 15.1 cm/s
Activity [26]: 0.07 equiv
Time (Mus musculus [39]): 5.7 s
Activity (Mus musculus [40]): 16.5 cm
Activity (Mus musculus [41]): 41.1%
